TAAR1 antag: human TAAR1 antagonism; Q96RJ0; CHO RD-HGA16 TAAR1, Fluo-8 calcium fluorescence, antagonist; 1.5% of 360,000 active; inhibition, % at 3 µM;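 active means inhibition above a per-plate cutoff, the mean inhibition of test compounds on that plate plus 3 SD, cut at about 49% in these data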;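 further: 0% = DMSO plus EC80 beta-PEA response and 100% = DMSO alone without agonist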
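Material: RD-HGA16 CHO cells with stable hTAAR1 and Gα16; Dosing: single nominal final test compound concentration of 3 µM; Schedule: seeding 17-24 h prior, 75-min 37 °C, 30-min RT dye loading; Detection: kinetic Fluo-8 calcium fluorescence measurement; Measure: % inhibition from peak post-agonist over basal fluorescence ratio; Benchmarks: vehicle and agonist controls.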
OX1R antag-1: blocks the human orexin 1 receptor; O43613; OX1R-expressing cells, FRET antagonist read-out; inhibition, % at 6.6 µM; 1.8% of 330,000 active; in the data active means inhibition mostly above about 38%, no sharp cut-off; inactive means mostly below about 40%;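 further: 0% = agonist challenge alone and 100% = reference antagonist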
Target sequence (O43613 whole entry, looked up): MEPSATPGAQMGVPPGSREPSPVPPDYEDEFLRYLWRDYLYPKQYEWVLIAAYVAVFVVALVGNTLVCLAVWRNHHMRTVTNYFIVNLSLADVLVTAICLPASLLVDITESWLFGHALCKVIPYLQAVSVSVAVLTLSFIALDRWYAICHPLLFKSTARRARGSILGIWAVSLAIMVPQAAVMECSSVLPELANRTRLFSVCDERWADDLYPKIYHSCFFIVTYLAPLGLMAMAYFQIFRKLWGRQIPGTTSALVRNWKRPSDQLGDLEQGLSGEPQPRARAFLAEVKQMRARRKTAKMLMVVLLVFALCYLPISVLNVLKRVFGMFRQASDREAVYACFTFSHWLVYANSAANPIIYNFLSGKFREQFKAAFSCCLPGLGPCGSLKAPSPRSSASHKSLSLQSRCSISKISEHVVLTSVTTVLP
GalR3 antag: antagonists of human GalR3; AID 651719; inhibition, % at 3 µM; 0.44% of 360,000 active; HEK293 GalR3-CNG cAMP membrane potential fluorescence; galR3 body fused to GalR1 C-terminus;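 active means inhibition above the screen-wide average plus 3 SD, cut at about 13% in these data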;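 further: forskolin and galanin both at EC90 stimulate the cells; cAMP rise reported by CNG channel membrane potential dye signal; 0% = forskolin plus galanin with DMSO and 100% = forskolin alone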
OX1R antag-2: antagonists of human orexin 1 receptor; 0.43% of 330,000 active; inhibition, % at 5 µM; CHO/OX1R cells, Fluo-8 calcium fluorescence, orexin A;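 active means inhibition above its plate's threshold, mean inhibition of all tested compounds on the plate plus 3 SD, cut at about 37% in these data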;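 further: 0% = orexin A challenge wells and 100% = SB-334867-A antagonist wells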
TAAR1 agonist: agonists of human TAAR1 | 0.99% of 360,000 active | activation, % at 3 µM | AID 624467 | Q96RJ0 | CHO RD-HGA16 TAAR1, Fluo-8 calcium fluorescence; vehicle wells 0%, saturating PEA agonist 100%;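 active means activation above the mean activation of all test compounds in the run plus 3 SD, cut at about 38% in these data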
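Assay system: CHO-derived RD-HGA16 cells with stable Gα16 and human TAAR1; timing: 17-24 h seeding, 75 min 37 °C dye, 30 min RT; read-out: % activation from peak over basal fluorescence ratio, DMSO-to-PEA scaled; measured by: kinetic Fluo-8 calcium fluorescence; benchmarks: low control DMSO, high control PEA (EC100); doses: 3 µM single concentration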
CHO parental Ca: signal in parental CHO cells, OX1R antagonist counter-screen. parental CHO-K1, ATP-induced calcium, Fluo-8 fluorescence. inhibition, % at 5.6 µM. 0.63% of 330,000 active;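 active means inhibition above that plate's mean sample inhibition plus 3 SD, cut at about 26% in these data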;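 further: 0% = ATP-challenged DMSO wells and 100% = DMSO wells without ATP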
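Material: parental CHO cells / Compound: single nominal dose of 5.6 µM per compound / Signal: Fluo-8 fluorescence / Replicates: singlicate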
* hit, by the source's call. A selection: hits, their analogues and other compounds. The true share with any hit is near 4.3%.

Screening O=C(NCc1ccc(F)cc1)c1cc(C2CCCCN2S(=O)(=O)c2cccs2)on1 (stereo not drawn) returned TAAR1 antag -21, GalR3 antag -7 and TAAR1 agonist 2.
For O=C(NCc1ccccc1)c1cccc2c1C(=O)c1ccc(/C=C/c3ccccc3)cc1S2(=O)=O the results were TAAR1 antag 58*, OX1R antag-1 13, GalR3 antag -4, OX1R antag-2 -16, TAAR1 agonist 14 and CHO parental Ca 10.
COc1ccc(N(CC(=O)Nc2ccc3c(c2)OCO3)S(=O)(=O)c2ccccc2)cc1OC was read as TAAR1 antag 0, OX1R antag-1 5, GalR3 antag -2, OX1R antag-2 -23, TAAR1 agonist 5 and CHO parental Ca -27.
Screening CCc1nnc(SCC(=O)Nc2nccs2)n1CC returned TAAR1 antag -21, OX1R antag-1 9, GalR3 antag -2, OX1R antag-2 -3, TAAR1 agonist 0 and CHO parental Ca -2.
For Cc1cnc(C(=O)OCc2nc3ccccc3o2)cn1 the results were TAAR1 antag -28, OX1R antag-1 -1, GalR3 antag 2, OX1R antag-2 -4, TAAR1 agonist 9 and CHO parental Ca -4.
For COc1ccc(-c2cc3c(=O)n(CC(=O)NCCCN4CCC(Cc5ccccc5)CC4)ncn3n2)cc1 the results were TAAR1 antag -1, OX1R antag-1 18, GalR3 antag -4, OX1R antag-2 15, TAAR1 agonist 4 and CHO parental Ca 40*.
Screening Cc1cc(C(=O)COC(=O)c2ccc([N+](=O)[O-])o2)c(C)n1CC1CCCO1 (stereo not drawn) returned TAAR1 antag -27, OX1R antag-1 67*, GalR3 antag 0, OX1R antag-2 -12, TAAR1 agonist 2 and CHO parental Ca 0.
Screening Cc1cc(=O)oc2c3c(cc(OCC(=O)Nc4ccc(CCO)cc4)c12)OC(C)(C)CC3 returned TAAR1 antag 51*, OX1R antag-1 12, GalR3 antag 3, OX1R antag-2 -18, TAAR1 agonist 0 and CHO parental Ca -13.
Screening O=C(COC(=O)c1c2c(nc3ccccc13)CCCC2)Nc1ccc2c(c1)OCO2 returned TAAR1 antag 54*, OX1R antag-1 38, GalR3 antag -3, OX1R antag-2 -7, TAAR1 agonist 8 and CHO parental Ca -26.
Screening O=C(N/N=C\c1ccc([N+](=O)[O-])o1)c1cncc(Br)c1 returned TAAR1 antag -21, OX1R antag-1 32, GalR3 antag -6, OX1R antag-2 -5, TAAR1 agonist 1 and CHO parental Ca -4.
COc1ccc(C(C)=O)cc1COC(=O)c1ccc(C)c(S(=O)(=O)N2CCOCC2)c1 was read as TAAR1 antag 24, OX1R antag-1 6, GalR3 antag -2, OX1R antag-2 -15, TAAR1 agonist 4 and CHO parental Ca -12.
`N#C/C=C(/N)N1CCN(c2ccc(Cl)c(Cl)c2)CC1` gave TAAR1 antag 17, OX1R antag-1 23, GalR3 antag -9, OX1R antag-2 -11, TAAR1 agonist 38* and CHO parental Ca 1.
For COc1ccc(N(CC(=O)N2CCc3ccccc3C2)S(=O)(=O)c2c(C)nn(C)c2C)cc1 the results were TAAR1 antag 10, OX1R antag-1 42*, GalR3 antag 2, OX1R antag-2 -25, TAAR1 agonist 4 and CHO parental Ca -18.
`CC(=O)c1ccc(NC(=O)Nc2cccc(Cl)c2)cc1` gave TAAR1 antag 35, OX1R antag-1 72*, GalR3 antag -6, OX1R antag-2 35, TAAR1 agonist 33 and CHO parental Ca 38*.
Screening Cc1ccc(C(=O)Nc2cc(Cl)ccc2OC(=O)c2ccc(C)cc2)cc1 returned TAAR1 antag -7, OX1R antag-1 25, GalR3 antag -4, OX1R antag-2 6, TAAR1 agonist -1 and CHO parental Ca 20.
Cn1cnc([N+](=O)[O-])c1NC(C)(C)C was read as TAAR1 antag 7, OX1R antag-1 1, GalR3 antag 4, OX1R antag-2 -18, TAAR1 agonist 2 and CHO parental Ca 8.
O=[N+]([O-])c1c(Nc2ccccc2O)ccc2nonc12 was read as TAAR1 antag 0, OX1R antag-1 59*, GalR3 antag 7, OX1R antag-2 -20, TAAR1 agonist 1 and CHO parental Ca 2.
Screening COc1cc(CNC(=O)Nc2nc(C(N)Cc3ccc(Cl)cc3)cs2)cc(OC)c1OC (stereo not drawn) returned TAAR1 antag 22, GalR3 antag -6 and TAAR1 agonist 11.
`CCCCOc1ccc(S(=O)(=O)Nc2cccnc2)cc1` gave TAAR1 antag 12, OX1R antag-1 15, GalR3 antag -14, OX1R antag-2 7, TAAR1 agonist 14 and CHO parental Ca 39*.
Cc1cccc(C)c1NC(=O)C1(C)CN(S(C)(=O)=O)CC(=O)N1CCCn1ccnc1 (stereo not drawn) was read as TAAR1 antag -14, GalR3 antag -8 and TAAR1 agonist 1.
For O=C(NCCN1CCC(n2c(=O)[nH]c3ccccc32)CC1)c1ccc(F)cc1F the results were TAAR1 antag 6, GalR3 antag 2 and TAAR1 agonist 2.
For CC(C)(C)OC(=O)NCCCCCNC(=O)c1nc[nH]c1C(=O)NCc1ccc(CNC(=O)OC(C)(C)C)cc1 the results were TAAR1 antag 81*, OX1R antag-1 15, GalR3 antag -3, OX1R antag-2 58*, TAAR1 agonist 23 and CHO parental Ca 40*.
CN(N)c1nc(C(F)(F)F)nc2ccccc12 was read as TAAR1 antag 5, OX1R antag-1 16, GalR3 antag -3, OX1R antag-2 -42, TAAR1 agonist 11 and CHO parental Ca -16.
Screening CCOC(=O)C1=C(C)NC2=C(C(=O)CCC2)C1c1cc(OC)ccc1OC (stereo not drawn) returned TAAR1 antag -4, OX1R antag-1 6, GalR3 antag -1, OX1R antag-2 -18, TAAR1 agonist 0 and CHO parental Ca -14.
For Cn1cc([N+](=O)[O-])c(C(=O)Nc2nccs2)n1 the results were TAAR1 antag 6, OX1R antag-1 44, GalR3 antag -4, OX1R antag-2 4, TAAR1 agonist 4 and CHO parental Ca -3.
For O=C(Nc1c(Cl)ccc2nsnc12)c1ccc([N+](=O)[O-])o1 the results were TAAR1 antag -2, OX1R antag-1 57*, GalR3 antag -1, OX1R antag-2 2, TAAR1 agonist 1 and CHO parental Ca -6.
For CCCn1cc(CN2CCC(Oc3ccc(C(=O)N4CCCC4)cc3)CC2)c(C)n1 the results were TAAR1 antag -21, OX1R antag-1 4, GalR3 antag -6, OX1R antag-2 2, TAAR1 agonist 1 and CHO parental Ca -14.
`CC1CC(C)(C)CC2(C1)NC(=O)N(CC(=O)N(C)Cc1nc3ccccc3c(=O)[nH]1)C2=O` (stereo not drawn) gave TAAR1 antag 6, OX1R antag-1 2, GalR3 antag -4, OX1R antag-2 -5, TAAR1 agonist 12 and CHO parental Ca -10.
